# Data: ChEMBL document CHEMBL4118248, “Small Molecule Proprotein Convertase Subtilisin/Kexin Type 9 (PCSK9) Inhibitors: Hit to Lead Optimization of Systemic Agents” (J Med Chem, 2018)
# Assays:
# [1] = Lipophilicity, log D of the compound by shake flask method; type: physicochemical; conditions: octanol/water
# Summary of the method: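 LogD measured by the shake-flask method.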
# [2] = Apparent permeability in RRCK cells; type: ADME, cell-based, Canis lupus familiaris, MDCKII-LE; conditions: dog, MDCK
# Summary of the method: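 Passive permeability measured in RRCK cells, a modified Madin-Darby canine kidney line; Papp reported in 10^-6 cm/s.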
# [3] = Intrinsic clearance in rat liver microsomes; type: ADME, microsome; conditions: read-out: CLH
# [4] = Intrinsic clearance in human liver microsomes; type: ADME, microsome; conditions: read-out: CLH
# [5] = target: 80S Ribosome; assay: Binding affinity to 80S ribosome in human HuH7 cells harboring pCMV-truncated human PCSK9 (1 to 152 residues)-proLuc assessed as inhibition of PCSK9 mRNA translation after overnight incubation by luciferase reporter gene assay; type: cell-based; conditions: huh-7
# Summary of the method: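 Huh7 cells stably carry human PCSK9 prodomain (aa 1-152) fused to firefly luciferase (aa 2-550) in pcDNA3.1, kept under 900 µg/mL Geneticin. Plated 10,000/well in phenol red-free DMEM/10% FBS and left 4 h, then compound added (top final 20 µM, 0.5% DMSO). Incubated overnight at 37 °C, luminescence read with SteadyGlo.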
# [6] = Permeability from apical to basolateral side in MDCK cells harboring MDR1; type: ADME, cell-based, Canis lupus familiaris; conditions: dog, read-out: permeability
# Summary of the method: (§1)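 Bidirectional permeability across MDR1-transfected MDCK monolayers, apical-to-basolateral and basolateral-to-apical; Papp reported in 10^-6 cm/s.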
# [7] = Permeability from basolateral to apical side in MDCK cells harboring MDR1; type: ADME, cell-based, Canis lupus familiaris; conditions: dog, read-out: permeability; summary of the method: as §1
# [8] = target: T1, Cytochrome P450 1A2 (Homo sapiens, UniProt P05177); assay: Inhibition of CYP1A2 (unknown origin); type: ADME
# T1 sequence (P05177 whole entry): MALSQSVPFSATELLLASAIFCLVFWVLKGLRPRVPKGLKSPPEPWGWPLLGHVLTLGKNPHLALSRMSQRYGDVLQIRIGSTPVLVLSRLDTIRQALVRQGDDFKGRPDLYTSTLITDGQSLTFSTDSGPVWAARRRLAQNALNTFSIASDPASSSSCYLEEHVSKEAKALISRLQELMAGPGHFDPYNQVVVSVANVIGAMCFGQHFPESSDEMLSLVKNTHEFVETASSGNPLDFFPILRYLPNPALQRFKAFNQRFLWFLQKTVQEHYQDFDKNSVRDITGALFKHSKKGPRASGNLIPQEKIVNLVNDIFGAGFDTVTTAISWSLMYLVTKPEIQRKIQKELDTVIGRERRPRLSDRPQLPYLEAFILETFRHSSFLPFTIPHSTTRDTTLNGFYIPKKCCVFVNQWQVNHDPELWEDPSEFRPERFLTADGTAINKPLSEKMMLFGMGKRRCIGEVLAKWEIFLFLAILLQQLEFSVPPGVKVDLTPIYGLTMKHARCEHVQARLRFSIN
# Summary of the method: (§2)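 Inhibition of CYP1A2, 2D6, 2C9 and 3A4 reported as IC50, or as percent inhibition at 3 µM.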
# [9] = target: Cytochrome P450 2D6 (Homo sapiens, UniProt P10635); assay: Inhibition of CYP2D6 (unknown origin); type: ADME; summary of the method: as §2
# [10] = target: Cytochrome P450 2C9 (Homo sapiens, UniProt P11712); assay: Inhibition of CYP2C9 (unknown origin); type: ADME; summary of the method: as §2
# [11] = Fraction unbound in rat plasma; type: ADME, cell-free
# Summary of the method: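 Unbound fraction measured in rat plasma.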
# [12] = Cytotoxicity against human CD34-positive hematopoietic progenitor cells assessed as reduction in cell viability after 72 hrs by CellTiter-Glo assay; type: cell-based
# [13] = system: Rattus norvegicus; assay: Reduction in total cholesterol level in Crl:CD(SD) rat at 50 mg/kg/day, po daily via gavage for 14 days measured on day 15 post last dose relative to control; type: functional; parameters: scale not given: the % may be the effect or the level left
# [14] = system: Rattus norvegicus; assay: Reduction in LDL cholesterol level in Crl:CD(SD) rat at 50 mg/kg/day, po daily via gavage for 14 days measured on day 15 post last dose relative to control; type: functional; parameters: scale not given: the % may be the effect or the level left
# [15] = system: Rattus norvegicus; assay: Toxicity in Crl:CD(SD) rat assessed as decrease in hematocrit and hemoglobin level at 50 mg/kg/day, po daily via gavage for 14 days measured on day 15 post last dose relative to control; type: organism-based; parameters: scale not given: the % may be the effect or the level left; conditions: in vivo, 336 h
# [16] = system: Rattus norvegicus; assay: Toxicity in Crl:CD(SD) rat assessed as decrease in absolute maturing erythroid cells at 50 mg/kg/day, po daily via gavage for 14 days measured on day 15 post last dose relative to control; type: organism-based; parameters: scale not given: the % may be the effect or the level left; conditions: in vivo, 336 h
# [17] = system: Rattus norvegicus; assay: Toxicity in Crl:CD(SD) rat assessed as decrease in total erythroid cells at 50 mg/kg/day, po daily via gavage for 14 days measured on day 15 post last dose relative to control; type: organism-based; parameters: scale not given: the % may be the effect or the level left; conditions: in vivo, 336 h
# [18] = system: Rattus norvegicus; assay: Toxicity in Crl:CD(SD) rat assessed as decrease in WBC at 50 mg/kg/day, po daily via gavage for 14 days measured on day 15 post last dose relative to control; type: organism-based; parameters: scale not given: the % may be the effect or the level left; conditions: in vivo, 336 h
# [19] = system: Rattus norvegicus; assay: Toxicity in Crl:CD(SD) rat assessed as decrease in lymphocytes at 50 mg/kg/day, po daily via gavage for 14 days measured on day 15 post last dose relative to control; type: organism-based; parameters: scale not given: the % may be the effect or the level left; conditions: in vivo, 336 h
# [20] = system: Rattus norvegicus; assay: Toxicity in Crl:CD(SD) rat assessed as decrease in monocytes at 50 mg/kg/day, po daily via gavage for 14 days measured on day 15 post last dose relative to control; type: organism-based; parameters: scale not given: the % may be the effect or the level left; conditions: in vivo, 336 h
# [21] = system: Rattus norvegicus; assay: Toxicity in Crl:CD(SD) rat assessed as decrease in eosinophils at 50 mg/kg/day, po daily via gavage for 14 days measured on day 15 post last dose relative to control; type: organism-based; parameters: scale not given: the % may be the effect or the level left; conditions: in vivo, 336 h
# [22] = system: Rattus norvegicus; assay: Toxicity in Crl:CD(SD) rat assessed as decrease in basophils at 50 mg/kg/day, po daily via gavage for 14 days measured on day 15 post last dose relative to control; type: organism-based; parameters: scale not given: the % may be the effect or the level left; conditions: in vivo, 336 h
# [23] = system: Rattus norvegicus; assay: Toxicity in Crl:CD(SD) rat assessed as decrease in total T cells at 50 mg/kg/day, po daily via gavage for 14 days measured on day 15 post last dose relative to control; type: organism-based; parameters: scale not given: the % may be the effect or the level left; conditions: in vivo, 336 h
# [24] = system: Rattus norvegicus; assay: Toxicity in Crl:CD(SD) rat assessed as decrease in helper T cells at 50 mg/kg/day, po daily via gavage for 14 days measured on day 15 post last dose relative to control; type: organism-based; parameters: scale not given: the % may be the effect or the level left; conditions: in vivo, 336 h
# [25] = system: Rattus norvegicus; assay: Toxicity in Crl:CD(SD) rat assessed as decrease in cytotoxic T cells at 50 mg/kg/day, po daily via gavage for 14 days measured on day 15 post last dose relative to control; type: organism-based; parameters: scale not given: the % may be the effect or the level left; conditions: in vivo, 336 h
# [26] = system: Rattus norvegicus; assay: Toxicity in Crl:CD(SD) rat at 5 to 15 mg/kg/day, po daily via gavage for 14 days measured on day 15 post last dose; type: organism-based; conditions: in vivo, 336 h
# [27] = system: Rattus norvegicus; assay: Toxicity in Crl:CD(SD) rat assessed as discolored/mottled liver at 50 mg/kg/day, po daily via gavage for 14 days measured on day 15 post last dose; type: organism-based; conditions: in vivo, 336 h
# Summary of the method: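 Male rats, 5 per group, given vehicle or compound at 50 mg/kg/day by oral gavage for 14 days. Mortality, clinical signs and hematology monitored throughout. Necropsy on day 15 with microscopy of bone marrow, ileum, duodenum, jejunum and liver. Toxicokinetics at 1, 3, 6 and 24 h post-dose on day 14.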
# [28] = Total plasma concentration in Crl:CD(SD) rat at 15 mg/kg/day, po daily via gavage for 14 days measured on day 14 post last dose up to 24 hrs; type: ADME, organism-based; conditions: in vivo
# [29] = system: Rattus norvegicus; assay: Toxicity in Crl:CD(SD) rat at 15 mg/kg/day, po daily via gavage for 14 days; type: organism-based; conditions: in vivo, 336 h
# [30] = target: 80S Ribosome; assay: Binding affinity of [3H]PF-06446846 to human 80S ribosome
# Chain of Cytochrome P450 2D6 (P10635 whole entry): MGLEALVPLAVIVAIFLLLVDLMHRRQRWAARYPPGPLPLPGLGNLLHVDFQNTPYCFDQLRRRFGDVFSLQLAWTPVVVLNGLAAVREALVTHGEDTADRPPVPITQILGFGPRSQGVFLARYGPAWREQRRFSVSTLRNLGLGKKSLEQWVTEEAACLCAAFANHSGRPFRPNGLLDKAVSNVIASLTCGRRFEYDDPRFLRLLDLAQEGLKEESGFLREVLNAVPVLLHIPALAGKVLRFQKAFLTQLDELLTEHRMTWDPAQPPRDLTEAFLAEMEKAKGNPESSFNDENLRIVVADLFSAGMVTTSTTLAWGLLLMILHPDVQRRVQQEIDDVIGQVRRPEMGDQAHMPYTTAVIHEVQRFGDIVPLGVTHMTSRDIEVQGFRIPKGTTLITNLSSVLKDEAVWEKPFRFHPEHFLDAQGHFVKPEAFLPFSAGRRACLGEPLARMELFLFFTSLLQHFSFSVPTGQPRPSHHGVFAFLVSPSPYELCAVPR
# Chain of Cytochrome P450 2C9 (P11712 whole entry): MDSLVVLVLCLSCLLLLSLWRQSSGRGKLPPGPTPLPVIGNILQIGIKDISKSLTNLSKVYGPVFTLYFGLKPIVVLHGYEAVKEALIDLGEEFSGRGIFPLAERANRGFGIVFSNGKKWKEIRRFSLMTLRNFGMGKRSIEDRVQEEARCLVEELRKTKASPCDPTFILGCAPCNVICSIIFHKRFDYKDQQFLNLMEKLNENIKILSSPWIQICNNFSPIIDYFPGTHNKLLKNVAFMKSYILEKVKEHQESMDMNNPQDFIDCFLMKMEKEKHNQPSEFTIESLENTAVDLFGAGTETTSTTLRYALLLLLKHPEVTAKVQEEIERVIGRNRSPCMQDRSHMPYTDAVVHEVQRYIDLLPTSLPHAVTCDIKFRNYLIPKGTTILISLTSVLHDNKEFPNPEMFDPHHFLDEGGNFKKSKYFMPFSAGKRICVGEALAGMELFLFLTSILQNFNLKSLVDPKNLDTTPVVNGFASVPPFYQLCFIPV
smiles,measurement,setting,value
O=C(c1ccc(-n2nnc3cccnc32)cc1)N(c1ncccc1Cl)[C@@H]1CCCNC1,logD,[1],0.8
same,Papp,[2],15 ×10⁻⁶ cm/s
same,microsomal CLint,[3],18.2 µL/min/mg
same,microsomal CLint,[4],9.7 µL/min/mg
same,IC50,[5],0.38 µM
same,Papp A→B,[6],1.5 ×10⁻⁶ cm/s
same,Papp B→A,[7],20.6 ×10⁻⁶ cm/s
same,IC50,[8],> 30 µM
same,IC50,[9],> 30 µM
same,IC50,[10],> 30 µM
same,fraction unbound,[11],0.2
same,IC50,[12],2.7 µM
same,Activity,[13],30%
same,Activity,[14],58%
same,Activity,[15],9 to 10%
same,Activity,[16],48%
same,Activity,[17],46%
same,Activity,[18],52%
same,Activity,[19],54%
same,Activity,[20],63%
same,Activity,[21],54%
same,Activity,[22],100%
same,Activity,[23],54%
same,Activity,[24],54%
same,Activity,[25],54.5%
same,Activity,[26],Non-Toxic
same,Activity,[27],Toxic
same,concentration,[28],2420 nM
same,NOAEL,[29],478 nM
same,Ki,[30],7 µM
